Bioassay records: PubChem, several laboratories
ABCB1 inh: inhibitors of human ABCB1 transporter, ABCG2 counter-screen. AID 1326. 190,000 compounds, 0.067% hits. CCRF-Adr cells, JC-1 efflux, flow cytometry. inhibition, % at 6.6 µM. P08183; in the data active = inhibition above about 40%;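 note: 0% = vehicle and 100% = reference inhibitor; higher value means more JC-1 retained so stronger ABCB1 efflux block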
GSH bead fluor: GSH bead compound fluorescence profile. GSH beads flow cytometry, compound fluorescence 488/530 nm; active compounds read high. fluorescence (KMESF) at 10 µM. 190,000 compounds, 0.25% hits. AID 1776; in the data active = fluorescence above about 89;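 note: glutathione beads carrying GST-tagged Bcl family fusion proteins plus one bare bead set; values are compound well signal with DMSO vehicle wells as background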
Lmaj promast: reduces viability of Leishmania major promastigotes; inhibition, % at 10 µM; 200,000 compounds, 9% hits; resazurin fluorescence viability; AID 1063;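 note: promastigotes grown with compound for 44 hours at 28 °C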
PKD1 inh: inhibitors of human PKD1 kinase | Q15139 | PKD1 kinase fluorescence polarization assay | inhibition, % (concentration not given with the values) | 200,000 compounds, 0.056% hits | AID 797
ABCG2 block: blocks JC-1 efflux by human ABCG2 transporter. inhibition, % at 6.6 µM. 190,000 compounds, 0.1% hits. IgMXP3 cells, flow cytometry;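 active = inhibition above 80%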;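 note: 0% = DMSO and 100% = nicardipine control wells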
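material = IgMXP3 (ABCG2) plus far-red-tagged CCRF-Adr (ABCB1) cells | amount = 3 million cells/mL, equal mix of both lines | also added = JC-1 transporter substrate | dosing = one concentration, 6.6 µM final | schedule = 10 min at 25 °C | measured by = flow cytometric JC-1 green MFI at 530 nm | read-out basis = percent efflux inhibition, scaled nicardipine 100% to DMSO 0%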
Avidin fluor: avidin bead compound fluorescence profile; Avidin beads, compound fluorescence 488/530 nm, flow cytometry; active compounds read high; fluorescence (KMESF) at 10 µM; 220,000 compounds, 0.38% hits; AID 1775; in the data active = fluorescence above about 47
An asterisk follows results filed as active. The full list was thinned out, with hits kept by preference. Cut-off read from the data, not from the text of the source, unless noted: active = inhibition above about 50%; inactive = the rest.

What do the screens show for `CN1CCN(c2ncnc3ccc(Br)cc23)CC1`?
ABCB1 inh: 1; GSH bead fluor: 13; Lmaj promast: 4; PKD1 inh: 1; ABCG2 block: 23; Avidin fluor: 6

Results for CCOc1cc(CNCCc2c[nH]c3ccccc23)cc(Cl)c1OC ?
ABCB1 inh: -1; GSH bead fluor: 12; Lmaj promast: 13; PKD1 inh: -1; ABCG2 block: -4; Avidin fluor: 13

How did Cc1ccc(N2C(=O)NC(=O)/C(=C\C=C\c3ccco3)C2=O)cc1C do in these assays?
ABCB1 inh: 4; GSH bead fluor: 6; Lmaj promast: 100*; PKD1 inh: -4; ABCG2 block: 1; Avidin fluor: 9

How did CN(c1ccc(OCC(=O)N2CCN(C/C=C/c3ccccc3)CC2)cc1)S(=O)(=O)c1cccs1 do in these assays?
Avidin fluor: 8

How did NNc1n[nH]c(=S)n1N do in these assays?
Avidin fluor: 88*

Results for Nc1ccccc1N=Cc1c(O)n(CCC2=CCCCC2)c(=O)[nH]c1=O ?
ABCB1 inh: 0; GSH bead fluor: 10; Lmaj promast: -7; PKD1 inh: 10; ABCG2 block: 0; Avidin fluor: 19

What do the screens show for `CCN1CCN(c2cc(N3CCCC3)c([N+](=O)[O-])cc2F)CC1`?
ABCB1 inh: 1; GSH bead fluor: 27; Lmaj promast: 99*; PKD1 inh: -6; ABCG2 block: 2; Avidin fluor: 10

What do the screens show for `CCOC(=O)C1(CCc2ccccc2)CCN(Cc2csc(C(C)=O)c2)CC1`?
ABCB1 inh: 2; GSH bead fluor: 13; Lmaj promast: 83*; PKD1 inh: -7; ABCG2 block: 6; Avidin fluor: 5

How did CCCCOC(=O)C1=C(N)OC2=C(C(=O)CC(C)(C)C2)[C@]12C(=O)N(C)c1ccccc12 do in these assays?
ABCB1 inh: 1; GSH bead fluor: 7; Lmaj promast: -3; PKD1 inh: 9; ABCG2 block: -1; Avidin fluor: 15

How did CCC(C)N1C(=O)/C(=C\c2ccc(N3CCCCCC3)cc2)C(=O)NC1=S (configuration not stated) do in these assays?
ABCB1 inh: 0; GSH bead fluor: 27; Lmaj promast: 93*; PKD1 inh: 14; ABCG2 block: -2; Avidin fluor: 13

How did c1cncc(C2CCCCN2Cc2ccc3c(c2)OCO3)c1 (configuration not stated) do in these assays?
ABCB1 inh: 0; GSH bead fluor: 27; Lmaj promast: 18; PKD1 inh: -11; ABCG2 block: 0; Avidin fluor: 9

How did O=C1/C(=C\c2ccccc2)C2OCC=C3CN4CCC56c7ccccc7N1C5C2C3CC46 (configuration not stated) do in these assays?
Avidin fluor: 10

How did O=C1NC(=O)N(CCc2ccc(F)cc2)C(=O)/C1=C\C=C\c1ccccc1 do in these assays?
ABCB1 inh: -1; GSH bead fluor: 10; Lmaj promast: 100*; PKD1 inh: 0; ABCG2 block: -3; Avidin fluor: 9

How did O=[N+]([O-])c1cc(F)c(N2CCCC2)cc1N1CCNCC1 do in these assays?
ABCB1 inh: 2; GSH bead fluor: 14; Lmaj promast: 26; PKD1 inh: 1; ABCG2 block: 5; Avidin fluor: 8

What do the screens show for `CCOP(=O)(OCC)C1(O)C(=O)Nc2ccc(Br)cc21` (configuration not stated)?
ABCB1 inh: -4; GSH bead fluor: 8; Lmaj promast: -9; PKD1 inh: -6; ABCG2 block: -10; Avidin fluor: 4

Results for CN(C(=O)Oc1cccc2cccnc12)c1ccccc1 ?
ABCB1 inh: 1; GSH bead fluor: 25; Lmaj promast: -7; PKD1 inh: -11; ABCG2 block: 4; Avidin fluor: 25

What do the screens show for `CCN(CC)CCCOC(=O)C(OC)(c1ccccc1)c1ccccc1`?
ABCB1 inh: 0; GSH bead fluor: 13; Lmaj promast: 100*; PKD1 inh: 0; ABCG2 block: 1; Avidin fluor: 16

How did CCCOc1ccc(N2C(=O)CC(N3CC=C(c4ccccc4)CC3)C2=O)cc1 (configuration not stated) do in these assays?
ABCB1 inh: 1; GSH bead fluor: 20; Lmaj promast: -5; PKD1 inh: 1; ABCG2 block: 6; Avidin fluor: 12

What do the screens show for `Cc1ccc(OCC(=O)N2CCN(C3CCC(c4ccccc4)CC3)CC2)cc1` (configuration not stated)?
ABCB1 inh: 0; GSH bead fluor: 21; Lmaj promast: 57*; PKD1 inh: -2; ABCG2 block: 1; Avidin fluor: 10
